The record followed here is ChEMBL document CHEMBL1124770, “Synthesis and pharmacological evaluation of amino, azido, and nitrogen mustard analogues of 10-substituted cannabidiol and 11- or 12-substituted delta 8-tetrahydrocannabinol” (1990).

Holding throughout (assay type): functional
Experiment [1] relates to Mus musculus. Kind of experiment: Tail-flick latency was determined at a concentration of 100 mg/Kg. The procedure, abridged: (§1)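 Mice, drug suspended in ethanol/emulphor/saline (1:1:18) and given by tail-vein injection (0.1 mL/10 g). Antinociception measured as tail-flick latency (s). Vehicle and Δ9-THC positive controls run in each daily experiment. Data given as mean ± SEM. ANOVA with Dunnett's t test against control, p < 0.05 (two-tailed).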

Experiment [2] relates to Mus musculus. Kind of experiment: Evaluated for hypothermic activity in mice at a dose of 0 mg/Kg. The procedure, abridged:
(§2)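 Mice dosed by tail-vein injection (0.1 mL/10 g) in ethanol/emulphor/saline (1:1:18). Body temperature change (°C) measured by previously reported methods. Vehicle and Δ9-THC positive controls run each day. Mean ± SEM; ANOVA with Dunnett's t test versus control, p < 0.05 two-tailed.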

Experiment [3] has as its system Mus musculus. Kind of experiment: Tail-flick latency was determined at a concentration of 0 mg/Kg. Summed up:
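Antinociception in mice by tail-flick latency (s), per previously reported methods, after tail-vein injection (0.1 mL/10 g) in ethanol/emulphor/saline (1:1:18). Vehicle and Δ9-THC controls run daily. Mean ± SEM; ANOVA with Dunnett's t test, p < 0.05 two-tailed.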
Background: In hot-plate and tail-flick tests a longer latency is read as antinociception.

The subject of experiment [4] is Mus musculus. Kind of experiment: Evaluated for catalepsy activity in mice and percentage immobility was determined at a concentration of 100 mg/Kg. The procedure, abridged:
(§3)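 Mice, single tail-vein injection (0.1 mL/10 g) in ethanol/emulphor/saline (1:1:18). Catalepsy scored by ring test as % immobility, per previously reported methods. Vehicle and Δ9-THC positive-control groups run in each daily experiment. Mean ± SEM; ANOVA with Dunnett's t test versus control, p < 0.05 two-tailed.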

Experiment [5] concerns Mus musculus. Kind of experiment: Evaluated for catalepsy activity in mice and percentage immobility was determined at a concentration of 0 mg/Kg. The procedure, abridged:
as §3

In experiment [6] the test system is Mus musculus. Kind of experiment: Evaluated for reduction in spontaneous locomotor activity in mice, at a dose of 0 mg/Kg. The procedure, abridged: (§4)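 Tail-vein injection in mice (0.1 mL/10 g; ethanol/emulphor/saline 1:1:18). Spontaneous locomotor activity counted as counts/10 min, per previously reported methods. Daily vehicle and Δ9-THC positive controls. Mean ± SEM; ANOVA with Dunnett's t test, p < 0.05 two-tailed.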

In experiment [7] the test system is Mus musculus. Kind of experiment: Evaluated for hypothermic activity in mice at a dose of 100 mg/Kg. The procedure, abridged: as §2
Experiment [8] relates to Mus musculus. Kind of experiment: Evaluated for reduction in spontaneous locomotor activity in mice at a dose of 100 mg/Kg. The procedure, abridged:
as §4

The subject of experiment [9] is Mus musculus. The experiment can be described thus: Evaluated for reduction in spontaneous locomotor activity in mice, at a dose of 100 ug/Kg administered intraventricularly. Summed up:
(§5)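 Mice given intraventricular injection of 5 μL in ethanol/emulphor/saline (1:1:18). Spontaneous locomotor activity recorded as counts/10 min by previously reported methods, alongside vehicle and Δ9-THC controls. Mean ± SEM; ANOVA with Dunnett's t test, p < 0.05 two-tailed.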

Experiment [10] concerns Mus musculus. Kind of experiment: Tail-flick latency was determined at a concentration of 100 ug/Kg administered intraventricularly.
In experiment [11] the test system is Mus musculus. Kind of experiment: Evaluated for reduction in spontaneous locomotor activity in mice, at a dose of 0 ug/Kg administered intraventricularly. The procedure, abridged:
as §5

In experiment [12] the test system is Mus musculus. The experiment can be described thus: Tail-flick latency was determined at a concentration of 3 mg/Kg. Summed up:
as §1

Experiment [13] concerns Mus musculus. The experiment can be described thus: Evaluated for reduction in spontaneous locomotor activity in mice, at a dose of 30 mg/Kg. The procedure, abridged:
as §4

Experiment [14] deals with Mus musculus. Kind of experiment: Evaluated for hypothermic activity in mice at a dose of 0.3 mg/Kg. The procedure, abridged:
as §2

The test system of experiment [15] is Mus musculus. The experiment can be described thus: Evaluated for hypothermic activity in mice at a dose of 6 mg/Kg. Summed up: as §2
Experiment [16] concerns Mus musculus. Kind of experiment: Tail-flick latency was determined at a concentration of 150 ug/Kg administered intraventricularly. Summed up:
(§6)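 Mice, injected intraventricularly in 5 μL of ethanol/emulphor/saline (1:1:18) vehicle. Doses given as μg amounts. Antinociception read as tail-flick latency (s), alongside vehicle control. Values reported as mean ± SEM. ANOVA with Dunnett's t test versus control, significance at p < 0.05 (two-tailed).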

The subject of experiment [17] is Mus musculus. Kind of experiment: Evaluated for reduction in spontaneous locomotor activity in mice, at a dose of 3 mg/Kg. Summed up:
as §4

For experiment [18], the system named is Mus musculus. The experiment can be described thus: Evaluated for catalepsy activity in mice and percentage immobility was determined at a concentration of 6 mg/Kg. Summed up: as §3
For experiment [19], the system named is Mus musculus. Kind of experiment: Tail-flick latency was determined at a concentration of 0.3 mg/Kg. The procedure, abridged: as §1
Experiment [20] relates to Mus musculus. The experiment can be described thus: Evaluated for catalepsy activity in mice and percentage immobility was determined at a concentration of 0.3 mg/Kg. The procedure, abridged: as §3
For experiment [21], the system named is Mus musculus. Kind of experiment: Evaluated for catalepsy activity in mice and percentage immobility was determined at a concentration of 30 mg/Kg. The procedure, abridged:
as §3

In experiment [22] the test system is Mus musculus. Kind of experiment: Tail-flick latency was determined at a concentration of 0 ug/Kg administered intraventricularly. Summed up:
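Tail-flick latency (s) in mice after intraventricular injection (5 μL) of ethanol/emulphor/saline (1:1:18) vehicle, measured by previously reported methods. Mean ± SEM; ANOVA with Dunnett's t test, p < 0.05 two-tailed.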

Experiment [23] relates to Mus musculus. The experiment can be described thus: Tail-flick latency was determined at a concentration of 50 ug/Kg administered intraventricularly. The procedure, abridged: as §6
In experiment [24] the test system is Mus musculus. Kind of experiment: Evaluated for hypothermic activity in mice at a dose of 150 ug/Kg administered intraventricularly. Summed up:
(§7)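 Intraventricular injection in mice, 5 μL volume, in ethanol/emulphor/saline (1:1:18) vehicle. Change in body temperature (°C) recorded by previously reported methods, with vehicle and Δ9-THC controls. Mean ± SEM; ANOVA with Dunnett's t test versus control, p < 0.05 two-tailed.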

In experiment [25] the test system is Mus musculus. Kind of experiment: Evaluated for hypothermic activity in mice at a dose of 30 mg/Kg. The procedure, abridged: as §2
In experiment [26] the test system is Mus musculus. The experiment can be described thus: Evaluated for reduction in spontaneous locomotor activity in mice at a dose of 0.3 mg/Kg. Summed up: as §4
Experiment [27] has as its system Mus musculus. Kind of experiment: Evaluated for reduction in spontaneous locomotor activity in mice, at a dose of 6 mg/Kg. Summed up: as §4
Experiment [28] concerns Mus musculus. The experiment can be described thus: Evaluated for hypothermic activity in mice at a dose of 3 mg/Kg. The procedure, abridged:
as §2

The test system of experiment [29] is Mus musculus. The experiment can be described thus: Evaluated for hypothermic activity in mice at a dose of 50 ug/Kg administered intraventricularly. Summed up:
as §7

For experiment [30], the system named is Mus musculus. The experiment can be described thus: Evaluated for reduction in spontaneous locomotor activity in mice, at a dose of 50 ug/Kg administered intraventricularly. The procedure, abridged:
as §5

Experiment [31] deals with Mus musculus. Kind of experiment: Tail-flick latency was determined at a concentration of 30 mg/Kg. Summed up: as §1
The test system of experiment [32] is Mus musculus. The experiment can be described thus: Tail-flick latency was determined at a concentration of 6 mg/Kg. Summed up: as §1
Experiment [33] concerns Mus musculus. The experiment can be described thus: Evaluated for catalepsy activity in mice and percentage immobility was determined at a concentration of 3 mg/Kg. Summed up: as §3
Experiment [34] relates to Mus musculus. The experiment can be described thus: Evaluated for hypothermic activity in mice at a dose of 0 ug/Kg administered intraventricularly. Summed up: as §7
For experiment [35], the system named is Mus musculus. The experiment can be described thus: Evaluated for hypothermic activity in mice at a dose of 100 ug/Kg administered intraventricularly. Summed up: as §7
For experiment [36], the system named is Mus musculus. The experiment can be described thus: Evaluated for reduction in spontaneous locomotor activity in mice, at a dose of 150 ug/Kg administered intraventricularly. Summed up: as §5
Experiment [37] relates to Mus musculus. Kind of experiment: Evaluated for catalepsy activity in mice and percentage immobility was determined at a concentration of 50 mg/Kg. Summed up:
as §3

In experiment [38] the test system is Mus musculus. Kind of experiment: Evaluated for hypothermic activity in mice at a dose of 50 mg/Kg. The procedure, abridged: as §2
Experiment [39] concerns Mus musculus. The experiment can be described thus: Evaluated for reduction in spontaneous locomotor activity in mice at a dose of 50 mg/Kg. Summed up:
as §4

Experiment [40] has as its system Mus musculus. Kind of experiment: Evaluated for reduction in spontaneous locomotor activity in mice at a dose of 150 ug/Kg administered intraventricularly. Summed up: as §5
Experiment [41] relates to Mus musculus. The experiment can be described thus: Tail-flick latency was determined at a concentration of 50 mg/Kg. The procedure, abridged: as §1

For the compound `C=C(C)[C@@H]1CCC(C)=CC1c1c(O)cc(O)cc1CCCCC` (some centres undefined), the Tail flick latency was determined as 0.8 s in experiment [1] and 0.2 s in experiment [3]. Besides, the results for the Temperature in [2] and in experiment [7] were -1.4 °C and -3.5 °C, respectively. In addition, the figures for the Immobility in experiment [4] and in experiment [5] were less than 30% and 4%, respectively. Also, the figures for the Spont activity in experiment [6] and in [8] were 45 Counts 10min-1 and 57 Counts 10min-1, respectively.

Turning to `CCCCCc1cc(O)c2c(c1)OC(C)(C)[C@@H]1CCC(C)=C[C@@H]21` [DRONABINOL], the Spont activity is listed as less than 41 Counts 10min-1 in experiment [9]; 103 Counts 10min-1 in experiment [11]; less than 7 Counts 10min-1 in experiment [13]; less than 30 Counts 10min-1 in [17]; 54 Counts 10min-1 in experiment [6]; 70 Counts 10min-1 in [26]. Also, the values for the Spont activity in [27], in [30] and in experiment [36] were less than 23 Counts 10min-1, 46 Counts 10min-1 and less than 33 Counts 10min-1, respectively. Further, the Tail flick latency in [10] was less than 2.3 s; in experiment [12] it was less than 2.9 s; in experiment [16], less than 4 s; in experiment [19], less than 2 s; in experiment [22], -0.2 s; in experiment [23], less than 1.6 s. The Tail flick latency is given as 0.6 s in experiment [3], less than 5.1 s in [31] and less than 4.9 s in [32]. Also, the Temperature is -1 °C in experiment [14]; less than -2.9 °C in experiment [15]; -1.1 °C in experiment [2]; less than -5.5 °C in experiment [24]; less than -5.1 °C in experiment [25]; less than -2.4 °C in experiment [28]. Moreover, the Temperature was -2.3 °C in experiment [29], -2.2 °C in experiment [34] and -3.6 °C in experiment [35]. Moreover, the Immobility in [18] is listed as less than 42%; in experiment [20], 9%; in experiment [21] it was less than 57%; in experiment [5], 8%; in experiment [33], less than 25%.

In the case of `CCCCCc1cc(O)c2c(c1)OC(C)(C)[C@@H]1CC=C(CN(CCCl)CCCl)CC21` (some centres undefined), the Spont activity in [11] was 87 Counts 10min-1; in experiment [6], 56 Counts 10min-1; in experiment [39], less than 27 Counts 10min-1; in experiment [40], 70 Counts 10min-1. Besides, the Temperature in experiment [2] was -0.8 °C; in experiment [24], -1.7 °C; in experiment [38], less than -3.8 °C; in experiment [34], -1.5 °C. Also, the Tail flick latency in experiment [16] is 0 s; in experiment [22] it was 0.2 s; in [3], 0.7 s; in experiment [41] it was -0.6 s. Besides, the Immobility was less than 24% in experiment [37] and 4% in experiment [5].
